# M18AAP inhibitor – PfM18AAP inhibitors, malaria aminopeptidase, primary screen, biochemical, QFRET, recombinant enzyme | hit rate 1.2% among 290,000 | H-Glu-NHMec fluorogenic cleavage | M18 aspartyl aminopeptidase (Plasmodium falciparum 3D7) | inhibition, % at 7.35 µM | AID 1822, 2009;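 active = inhibition above the campaign mean inhibition over all tested compounds plus 3 SD, cut at about 28% in these data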
# SUMO HTRF inh – inhibitors of in vitro SUMOylation cascade, primary screen, biochemical, HTRF, uHTS | HTRF SUMOylation assay, SAE1/SAE2 + UBC9 | inhibition, % at 35 µM | hit rate 0.36% among 290,000 | AID 2006, 2009; in the data active = inhibition above about 50%, passing the limit was not always enough
# Target sequence (P63279 whole entry, looked up): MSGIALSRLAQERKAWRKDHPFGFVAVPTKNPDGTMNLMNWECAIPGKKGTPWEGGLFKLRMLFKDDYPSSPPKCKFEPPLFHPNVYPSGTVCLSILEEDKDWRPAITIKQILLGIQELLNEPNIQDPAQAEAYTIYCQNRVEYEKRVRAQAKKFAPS
# PfGluPho inh – PfG6PD enzyme inhibitors, primary screen, biochemical, fluorescence intensity, uHTS. glucose-6-phosphate dehydrogenase-6-phosphogluconolactonase (Plasmodium falciparum 3D7). PfGluPho enzyme, NADPH resazurin-diaphorase fluorescence. hit rate 0.78% among 350,000. inhibition, % at 20 µM;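 active = inhibition reaching at least a set limit at 20 µM in the primary screen, cut at about 59% in these data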
# HKDC1 inh – HKDC1 hexokinase inhibitors, primary screen, biochemical, fluorescence, uHTS | AID 493160, 2011 | inhibition, % at 20 µM | recombinant HKDC1, G6PDH/diaphorase resazurin coupled fluorescence | hit rate 0.16% among 340,000 | Q2TB90;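 active = inhibition above about 35% when tested at 20 µM, limit read from the data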
#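 Assay system: in-house recombinant HK5 (HKDC1) enzyme. Input: HKDC1 at 5 µg/mL. Medium: Tris pH 8.0 buffer with MgCl2, Tween-20, BSA, BME. Dosing: single 20 µM dose. Schedule: 90 min reaction incubation at room temperature, dark. Signal: resazurin-to-resorufin fluorescence via G6PDH and diaphorase coupling, 525/613 nm. Controls: DMSO-enzyme wells negative, buffer-substituted wells positive.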
# A3A deaminase – APOBEC3A ssDNA deaminase inhibitors, primary screen, selectivity assay for APOBEC3G inhibitor project, biochemical, FAM/TAMRA oligo cleavage fluorescence; inhibition, % at 20 µM; recombinant A3A, FAM/TAMRA ssDNA deamination fluorescence; DNA dC->dU-editing enzyme APOBEC-3A (Homo sapiens), P31941; hit rate 0.41% among 330,000;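 active = at least 40% inhibition at 20 µM here, with at most 30% in a related deaminase screen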
# Target sequence (P31941 whole entry, looked up): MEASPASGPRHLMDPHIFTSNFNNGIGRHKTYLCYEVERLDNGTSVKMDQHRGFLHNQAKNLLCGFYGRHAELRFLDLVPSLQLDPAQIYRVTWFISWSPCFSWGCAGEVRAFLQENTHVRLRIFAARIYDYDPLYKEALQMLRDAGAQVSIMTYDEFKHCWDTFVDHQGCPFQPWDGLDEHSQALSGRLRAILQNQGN
# APOBEC3G inh – APOBEC3G DNA deaminase inhibitors, primary screen, biochemical, fluorescence, single-stranded DNA substrate, uHTS | DNA dC->dU-editing enzyme APOBEC-3G (Homo sapiens), Q9HC16 | recombinant A3G, ssDNA deamination FAM/TAMRA fluorescence | inhibition, % at 20 µM | hit rate 0.28% among 330,000 | AID 493012, 2011;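 active = inhibition of at least 40% at 20 µM, with no more than 30% in the related APOBEC3A deaminase screen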
# Numbers stand for hits; i = inactive; nt = no result given. Shown are actives, neighbours in structure and some others; about 2.4% of the full set was active somewhere.
SMILES,M18AAP inhibitor,SUMO HTRF inh,PfGluPho inh,HKDC1 inh,A3A deaminase,APOBEC3G inh
O=C(c1ccccc1Cc1ccccc1)N1CCN(S(=O)(=O)c2ccccc2F)CC1,nt,nt,i,i,i,i
N#CC(C#SN)=C1CCCCC1,30,i,i,i,i,i
CCCCn1c(N)c(-c2nc3ccccc3o2)c2c([N+](=O)[O-])nn(CC)c(=O)c21,i,i,i,i,i,i
CC(=O)Oc1ccc2cc(-c3nc4ccccc4n3C)c(=O)oc2c1,i,56,i,i,i,i
Cc1[nH][nH]c(=O)c1C(c1ccc(-c2cccc(C(=O)O)c2)o1)c1c(C)[nH][nH]c1=O,i,88,i,i,i,i
COc1ccc(OC)c(C2CC(=O)N3CN(c4cccc(Cl)c4)CSC3=C2C#N)c1 (stereo not given),i,i,i,i,i,i
N=C1/C(=C\c2ccc(-c3ccc(C(=O)O)cc3)o2)C(=O)N=C2SC=C(c3ccccc3)N12,i,i,i,40,nt,nt
Cc1cccc(NC(=S)NNC(=O)c2ccc(O)cc2O)c1C,29.1,i,i,i,i,i
CCOC(=O)c1c(O)c(O)c(C(=O)OCC)n1-c1ccccc1,i,i,i,i,i,i
Cc1ccc(CSCC2Nc3ccc(C(=O)N4CCN(c5cccc(C)c5)C(C)C4)cc3NC2=O)cc1 (stereo not given),i,i,nt,nt,i,46
N#CC1CC(c2ccccc2)Nc2cc(Cl)ccc2N1 (stereo not given),i,i,i,i,i,i
O=C(Nc1ccc(F)c(Cl)c1)c1ccc2c(=O)n3c(nc2c1)CCCCC3,i,i,i,i,i,i
CCN1C(=O)N[C@H](c2ccccc2)C(C(C)=O)=C1C,nt,nt,i,i,i,i
CN(C)c1ccc2c(c1)OC(N)=C(C#N)C2c1cccc(F)c1 (stereo not given),30,i,i,i,i,i
O=C(CSc1nnc(-c2cccnc2)n1Cc1ccco1)Nc1nc(-c2ccc(F)cc2)cs1,i,i,i,i,i,i
CCOC(=O)c1c(C)c(C(=O)NCc2ccc3c(c2)OCO3)c(C)n1CC,i,i,i,i,i,i
CCN(CC)S(=O)(=O)c1ccc(C(=O)/C=C/c2ccc(-c3ccc([N+](=O)[O-])cc3)o2)cc1,28,i,i,i,i,i
O=C(/C=C/c1ccc(Br)cc1)c1ccco1,29,i,i,i,i,i
C=CCn1c(SCC(=O)Nc2ccc(F)cc2)nc2cc(C(=O)O)ccc2c1=O,i,i,i,i,i,i
C/C(CC(=O)NCc1ccco1)=N\NC(=O)Cc1cccc2ccccc12,i,i,i,i,i,i
Cc1ccc(S(=O)(=O)/N=C2/NC(=O)/C(=C\c3cc(Br)cc(Br)c3O)S2)cc1,i,62,i,i,i,i
Cc1c([N+](=O)[O-])cc(N2C(=O)C=CC2=O)cc1[N+](=O)[O-],nt,nt,101,i,nt,nt
CCC(=O)N1N=C(c2c(-c3ccccc3)c3cc(Cl)ccc3[nH]c2=O)CC1c1ccco1 (stereo not given),i,54,i,i,i,i
COc1ccc(/C=N/NC(=S)Nc2ccccc2)cc1,31,i,i,i,i,i
CCCCOc1ccc(-c2nnn(CC(=O)c3c[nH]c4ccccc34)n2)cc1,i,i,i,i,i,i
Cc1nn2cc(-c3ccccc3)nc2[nH]c1=O,i,68.3,i,i,i,i
COc1ccc2[nH]c(=O)c(CNc3ccccc3OC)cc2c1,i,i,69.2,i,i,i
S=c1[nH]nc(-c2ccco2)n1-c1ccc(Cl)cc1,30,i,i,i,i,i
COc1cccc(NC(=O)CCc2nnc3ccc(NCc4ccco4)nn23)c1,i,i,i,i,i,i
